This passage reports Activity and Efficacy results from ChEMBL document CHEMBL1151755, “Crystal structure of the peroxisome proliferator-activated receptor gamma (PPARgamma) ligand binding domain complexed with a novel partial agonist: a new region of the hydrophobic pocket could be exploited for drug design” (J Med Chem, 2008).

What all share (assay type): cell-based
Common to all, as to conditions: HepG2

Test [1] has as its target T1, Thyroid hormone receptor alpha (Homo sapiens) (UniProt P10827).
T1 sequence (whole entry): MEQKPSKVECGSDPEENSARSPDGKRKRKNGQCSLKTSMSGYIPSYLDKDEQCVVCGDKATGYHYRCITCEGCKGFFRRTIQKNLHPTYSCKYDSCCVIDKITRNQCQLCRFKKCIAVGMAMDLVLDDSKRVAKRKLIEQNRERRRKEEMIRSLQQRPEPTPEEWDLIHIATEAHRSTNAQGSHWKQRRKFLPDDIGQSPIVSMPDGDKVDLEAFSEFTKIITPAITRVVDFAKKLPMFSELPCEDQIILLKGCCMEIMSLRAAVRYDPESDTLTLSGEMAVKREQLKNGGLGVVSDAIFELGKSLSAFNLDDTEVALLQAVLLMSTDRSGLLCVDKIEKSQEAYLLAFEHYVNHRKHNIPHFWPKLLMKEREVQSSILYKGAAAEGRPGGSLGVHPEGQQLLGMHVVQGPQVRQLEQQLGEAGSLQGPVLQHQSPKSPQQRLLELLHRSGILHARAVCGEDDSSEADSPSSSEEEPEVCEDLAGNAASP
Kind of test: Increase in transcriptional activity of TRalpha ligand binding domain expressed in human Hep G2 cells co-transfected with Gal4-DBD by luciferase reporter gene assay. In outline:
(§1)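 HepG2 cells transfected for 4 h by calcium phosphate coprecipitation with 100 ng pGal4UAS-luciferase, 50 ng Gal4-LBD receptor vector and 300 ng CMV-β-galactosidase plasmid for normalization. Cells were washed in PBS, then refed with serum-free DMEM/F-12 containing penicillin/streptomycin and compound or 0.1% ethanol vehicle for 20 h. Luciferase read-out was normalized to β-galactosidase. Experiments were repeated at least three times.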

Test [2] concerns the target T2, Peroxisome proliferator-activated receptor alpha (Mus musculus) (UniProt P23204).
T2 sequence (whole entry): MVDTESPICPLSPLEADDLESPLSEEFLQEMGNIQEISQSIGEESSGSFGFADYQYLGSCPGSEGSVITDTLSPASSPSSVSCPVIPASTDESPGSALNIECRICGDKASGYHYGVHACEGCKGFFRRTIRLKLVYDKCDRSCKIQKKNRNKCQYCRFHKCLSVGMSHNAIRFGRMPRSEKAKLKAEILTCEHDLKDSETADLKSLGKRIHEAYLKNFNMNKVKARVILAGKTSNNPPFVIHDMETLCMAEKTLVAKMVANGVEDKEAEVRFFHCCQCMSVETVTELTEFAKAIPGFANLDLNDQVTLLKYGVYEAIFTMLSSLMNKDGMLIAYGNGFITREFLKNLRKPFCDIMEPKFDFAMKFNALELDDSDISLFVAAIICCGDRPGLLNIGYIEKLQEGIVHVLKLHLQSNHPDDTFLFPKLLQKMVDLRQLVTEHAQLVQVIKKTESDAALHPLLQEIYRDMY
Nature of the test: Agonist activity at mouse PPARalpha ligand binding domain expressed in human Hep G2 cells co-transfected with Gal4-DBD by luciferase reporter gene assay relative to Wy 14,643. In outline:
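HepG2 cells received the Gal4-receptor LBD construct (50 ng), pGal4UAS-luciferase (100 ng) and pCMVβ (300 ng) by calcium phosphate coprecipitation for 4 h. They were then treated in serum-free DMEM/F-12 with ligand or 0.1% ethanol for 20 h. Luciferase was normalized to β-galactosidase, and efficacy was expressed as percent of the Wy 14,643 maximum (100%). Values are mean ± SEM of 3–5 experiments in triplicate.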

The target in test [3] is T3, Oxysterols receptor LXR-beta (Homo sapiens) (UniProt P55055).
T3 sequence (whole entry): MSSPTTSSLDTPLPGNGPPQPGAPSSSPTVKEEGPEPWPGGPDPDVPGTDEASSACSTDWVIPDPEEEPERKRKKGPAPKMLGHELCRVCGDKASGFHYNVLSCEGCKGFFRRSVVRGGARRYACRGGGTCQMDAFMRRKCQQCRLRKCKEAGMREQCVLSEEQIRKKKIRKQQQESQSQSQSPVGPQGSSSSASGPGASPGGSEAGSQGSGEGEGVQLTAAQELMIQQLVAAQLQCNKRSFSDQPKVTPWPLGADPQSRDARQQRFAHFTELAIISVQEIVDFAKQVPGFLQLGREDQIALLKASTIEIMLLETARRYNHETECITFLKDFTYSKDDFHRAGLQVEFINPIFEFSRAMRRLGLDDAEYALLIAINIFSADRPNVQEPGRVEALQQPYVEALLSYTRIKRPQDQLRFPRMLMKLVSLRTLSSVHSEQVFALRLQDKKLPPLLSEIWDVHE
Kind of test: Increase in transcriptional activity of LXRbeta ligand binding domain expressed in human Hep G2 cells co-transfected with Gal4-DBD by luciferase reporter gene assay. In outline:
as §1

The target of test [4] is T4, Retinoic acid receptor RXR-alpha (Homo sapiens) (UniProt P19793).
T4 sequence (whole entry): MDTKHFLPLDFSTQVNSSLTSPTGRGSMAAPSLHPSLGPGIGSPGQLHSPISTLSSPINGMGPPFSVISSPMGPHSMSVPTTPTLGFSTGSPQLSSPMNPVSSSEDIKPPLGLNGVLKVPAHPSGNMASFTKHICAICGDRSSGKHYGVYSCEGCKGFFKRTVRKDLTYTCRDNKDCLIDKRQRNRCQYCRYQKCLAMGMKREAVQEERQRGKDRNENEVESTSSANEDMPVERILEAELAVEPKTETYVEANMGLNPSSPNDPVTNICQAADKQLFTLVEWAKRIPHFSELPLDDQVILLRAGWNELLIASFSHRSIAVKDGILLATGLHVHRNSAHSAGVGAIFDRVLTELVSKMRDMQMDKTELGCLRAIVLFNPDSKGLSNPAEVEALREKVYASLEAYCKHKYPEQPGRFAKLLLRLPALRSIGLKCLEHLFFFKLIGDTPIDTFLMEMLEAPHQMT
Kind of test: Increase in transcriptional activity of RXRalpha ligand binding domain expressed in human Hep G2 cells co-transfected with Gal4-DBD by luciferase reporter gene assay. The essentials: as §1

Test [5] has as its target T5, Bile acid receptor (Homo sapiens) (UniProt Q96RI1).
T5 sequence (whole entry): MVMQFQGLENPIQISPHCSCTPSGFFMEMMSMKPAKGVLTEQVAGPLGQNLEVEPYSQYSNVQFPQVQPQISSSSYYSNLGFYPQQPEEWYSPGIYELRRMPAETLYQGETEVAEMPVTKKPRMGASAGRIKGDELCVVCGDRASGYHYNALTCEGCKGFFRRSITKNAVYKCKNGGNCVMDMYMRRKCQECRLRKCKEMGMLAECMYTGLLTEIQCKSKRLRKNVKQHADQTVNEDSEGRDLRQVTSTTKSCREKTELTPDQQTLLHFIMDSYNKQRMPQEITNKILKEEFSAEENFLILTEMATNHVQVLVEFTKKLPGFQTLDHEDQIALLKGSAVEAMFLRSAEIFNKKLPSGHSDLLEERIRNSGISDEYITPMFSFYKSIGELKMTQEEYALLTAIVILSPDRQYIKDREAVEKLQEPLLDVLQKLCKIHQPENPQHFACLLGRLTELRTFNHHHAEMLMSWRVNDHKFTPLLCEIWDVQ
Kind of test: Increase in transcriptional activity of FXR ligand binding domain expressed in human Hep G2 cells co-transfected with Gal4-DBD by luciferase reporter gene assay. The essentials: as §1

The structures appear in SMILES notation. Active and inactive are the calls of the source. The calls are words filed in the database; no cut-off is given here.

With `O=C(O)[C@H](Cc1ccccc1)Oc1ccc(-c2ccccc2)cc1`, the outcome in test [1], in test [3], in test [4] and in test [5] was inactive. The Efficacy in test [2] was determined as 120%.

`O=C(O)[C@@H](Cc1ccccc1)Oc1ccc(-c2ccccc2)cc1`: the result in test [1], in test [2], in test [3], in test [4] and in test [5] was inactive.
